Data on ten molecules can be found in ChEMBL document CHEMBL1149910, “2-(6-aryl-3(Z)-hexen-1,5-diynyl)anilines as a new class of potent antitubulin agents” (J Med Chem, 2008).

What all share (format): functional
Assay [1] relates to K562. The experiment in a line: Cell cycle arrest in human K562 cells assessed as accumulation at S phase at 50 uM after 24 hrs by flow cytometry. Put shortly: (§1)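 K-562 human leukemia cells were grown in RPMI 1640 with 10% fetal calf serum, glutamine and penicillin/streptomycin at 37 °C in 5% CO₂. Cells were exposed to compound at 50 µM for 24 h, then pelleted and PBS-washed. They were fixed in ice-cold ethanol for 30 min, treated with 1 mg/mL RNase A at 37 °C for 30 min, and stained with propidium iodide and Triton X-100 for 30 min at room temperature in the dark. Per-phase and sub-G1 percentages came from flow cytometry gating.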

The test system of assay [2] is K562. Put plainly: Cytotoxicity against human K562 cells. Put shortly:
(§2)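 Tested in the NCI in vitro antitumor screening protocol across a tumor cell line panel. GI₅₀ is the concentration producing a 50% reduction in cell growth.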

Assay [3] concerns UACC-62. Put plainly: Cytotoxicity against human UACC62 cells. Particulars: read-out: pGI50 (converted). Put shortly:
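NCI in vitro antitumor screening protocol; GI50 taken as the concentration giving 50% reduction in cell growth.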

The subject of assay [4] is HCT-15. Put plainly: Cytotoxicity against human HCT15 cells. Put shortly:
as §2

The subject of assay [5] is MDA-MB-231. The experiment in a line: Cytotoxicity against human MDA-MB-231 cells. Put shortly:
as §2

Assay [6] relates to SNB-75. Put plainly: Cytotoxicity against human SNB75 cells. Particulars: read-out: pGI50 (converted). Put shortly:
as §2

Assay [7] has as its system K562. The experiment in a line: Cell cycle arrest in human K562 cells assessed as accumulation at G2/M phase at 50 uM after 24 hrs by flow cytometry. Put shortly: as §1
For assay [8], the system named is OVCAR-3. Put plainly: Cytotoxicity against human OVCAR-3 cells. Put shortly: as §2
For assay [9], the system named is K562. Put plainly: Cell cycle arrest in human K562 cells assessed as accumulation at sub-G1 phase at 50 uM after 24 hrs by flow cytometry. The method, boiled down: as §1
Assay [10] deals with MDA-MB-435. The experiment in a line: Cytotoxicity against human MDA-MB-435 cells. The method, boiled down:
as §2

Assay [11] relates to K562. The experiment in a line: Cell cycle arrest in human K562 cells assessed as accumulation at G0/G1 phase at 50 uM after 24 hrs by flow cytometry. The method, boiled down:
as §1

For assay [12], the system named is MDA-MB-231. The experiment in a line: Cell cycle arrest in human MDA-MB-231 cells assessed as accumulation of >4N cells at 2 uM after 72 hrs by flow cytometry.
The test system of assay [13] is MDA-MB-231. Put plainly: Cell cycle arrest in human MDA-MB-231 cells assessed as accumulation of 2N cells at 2 uM after 72 hrs by flow cytometry.
Assay [14] deals with MDA-MB-231. The experiment in a line: Cell cycle arrest in human MDA-MB-231 cells assessed as accumulation of >4N cells at 2 uM after 24 hrs by flow cytometry.
Assay [15] has as its system MDA-MB-231. The experiment in a line: Cell cycle arrest in human MDA-MB-231 cells assessed as accumulation of 4N cells at 2 uM after 24 hrs by flow cytometry.
Assay [16] has as its system MDA-MB-231. Put plainly: Cell cycle arrest in human MDA-MB-231 cells assessed as accumulation of 2N cells at 2 uM after 24 hrs by flow cytometry.
For assay [17], the system named is MDA-MB-231. Put plainly: Cell cycle arrest in human MDA-MB-231 cells assessed as accumulation at sub-G1 phase at 2 uM after 24 hrs by flow cytometry.
The test system of assay [18] is MDA-MB-231. The experiment in a line: Cell cycle arrest in human MDA-MB-231 cells assessed as accumulation of 4N cells at 2 uM after 72 hrs by flow cytometry.
Assay [19] deals with MDA-MB-231. Put plainly: Cell cycle arrest in human MDA-MB-231 cells assessed as accumulation at sub-G1 phase at 2 uM after 72 hrs by flow cytometry.

Each structure is given as a SMILES string.

With `Nc1ccccc1C#C/C=C\C#Cc1ccccc1OC(F)(F)F`, the Activity in [1] is 24.1%; in assay [7], 71.4%; in [9] it was 30.55%; in assay [11], 4.5%. For the same molecule, the GI50 was 2.51 µM in assay [2]; 6.31 µM in [3]; 3.98 µM in assay [4]; 5.01 µM in assay [5]; 2.51 µM in assay [6]; 3.98 µM in assay [8]. Also, in [10], the GI50 is 1.26 µM.

As for `Nc1ccccc1C#C/C=C\C#CC#C/C=C\C#Cc1ccccc1N`, the Activity was 25% in assay [1], 52.2% in assay [7], 9.19% in assay [9] and 22.8% in assay [11]. Besides, the GI50 is 0.794 µM in [2]; 2 µM in assay [3]; 3.98 µM in [4]; 1.58 µM in [5]; 3.16 µM in assay [6]; 2.51 µM in assay [8]. In addition, in [10], the GI50 was 3.16 µM.

Regarding `Nc1ccccc1C#C/C=C\C#Cc1ccc(F)cc1F`, the Activity was determined as 33.1% in assay [1], 34.4% in assay [7], 10.04% in assay [9] and 32.5% in [11]. The GI50 is 5.01 µM in assay [2]; 15.8 µM in [3]; 12.6 µM in assay [4]; 15.8 µM in [5]; 6.31 µM in [8]; 2.51 µM in [10].

With `COc1ccc(/C=C\c2cc(OC)c(OC)c(OC)c2)cc1O` [COMBRETASTATIN A4], the GI50 is 0.0316 µM in assay [2]; 0.01 µM in assay [3]; 0.0316 µM in [4]; 0.01 µM in assay [5]; 0.794 µM in assay [6]; 0.0398 µM in assay [8]. The molecule further showed a GI50 in assay [10] of 0.0316 µM.

Take `Nc1ccccc1C#C/C=C\C#Cc1ccccc1F`: the Activity in [1] was 40.9%; in [7], 37%; in assay [9], 11.5%; in [11], 22.1%. Further, the GI50 in [2] is 3.16 µM; in assay [3], 7.94 µM; in [4] it was 5.01 µM; in assay [5] it was 10 µM; in assay [8] it was 3.16 µM; in assay [10], 2 µM.

As for `Nc1ccccc1C#C/C=C\C#Cc1ccccc1[N+](=O)[O-]`, the Activity in assay [1] was determined as 41%; in [7], 16.3%; in [9] it was 11.13%; in assay [11], 42.7%. In addition, the GI50 is 0.501 µM in assay [2]; 2 µM in assay [3]; 0.794 µM in [4]; 0.398 µM in assay [5]; 12.6 µM in [6]; 3.98 µM in assay [8]. The same molecule showed a GI50 in [10] of 0.398 µM.

Take `COc1cc2c(c(OC)c1OC)-c1ccc(OC)c(=O)cc1[C@@H](NC(C)=O)CC2` [COLCHICINE]: the GI50 in [2] was 0.0126 µM; in assay [3], 0.0251 µM; in assay [4], 0.126 µM; in assay [5], 0.316 µM; in [6], 0.0251 µM; in assay [8] it was 0.0158 µM. Besides, in assay [10], the GI50 is 0.01 µM. Besides, the Activity was determined as 11.5% in assay [12]; 6.9% in [13]; 11.3% in assay [14]; 55.2% in assay [15]; 10.2% in assay [16]; 23.3% in [17]. Moreover, the Activity in assay [18] worked out at 21.6%; in [19] it was 60%.

Consider `CCOC(=O)c1ccccc1C#C/C=C\C#Cc1ccccc1N`, for which the Activity is reported as 12.7% in assay [1], 81.4% in assay [7], 28.68% in assay [9] and 5.9% in assay [11].

On to `Nc1ccccc1C#C/C=C\C#Cc1ccc([N+](=O)[O-])cc1`, for which the Activity in [1] came out at 46.2%; in [7] it was 18.8%; in [9], 15.78%; in assay [11], 35%.

As to `Nc1ccccc1C#C/C=C\C#Cc1c(F)c(F)c(F)c(F)c1F`, the Activity in [1] worked out at 38.5%; in [7], 17.9%; in assay [9] it was 27.34%; in [11], 43.6%. For the same molecule, the GI50 in assay [2] is 15.8 µM; in assay [3], 12.6 µM; in assay [4] it was 15.8 µM; in [5], 2.51 µM; in [6], 39.8 µM; in [8], 15.8 µM. This molecule also gave a GI50 in assay [10] of 15.8 µM.
